Source: ChEMBL document CHEMBL1122488, “synthesis and antitumor activity of 2-deoxyribofuranosides of 3-deazaguanine” (1983)
Values belong to the molecule of their own block, whether it stands above or below them.

Columns and labels:
Type in all cases: functional
[1] = system: Mus musculus; experiment: Tumor weight on day 17 of C3H mammary adenocarcinoma 16/C in B6C3F1 female mice at 80 mg/kg by subcutaneous administration; details: route intraperitoneal, in the assay text read “intraperitoneal administration” for “subcutaneous administration”
Procedure, shortened: (§1)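 C3H mammary adenocarcinoma 16/C, lung-passed in C3H female mice. Freshly harvested 2- to 4-mm3 fragments were implanted subcutaneously into 18- to 20-g B6C3F1 females on day 0, and the mice were randomized the next day. Drugs were dissolved in 0.2 M phosphate buffer and given ip once daily on days 1-9; controls received 0.2 mL buffer. Tumor weight was estimated from caliper length and width by […].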

[2] = system: Mus musculus; experiment: Percentage growth inhibition of mammary adenocarcinoma 16/C in B6C3F1 female mice at 40 mg/kg dose […]; details: sc; procedure, shortened: as §1
[3] = system: Mus musculus; experiment: Change in weight on day 9 of mammary adenocarcinoma 16/C in B6C3F1 female mice at 80 mg/kg […]; procedure, shortened: as §1
[4] = system: Mus musculus; experiment: Change in weight on day 9 of mammary adenocarcinoma 16/C in B6C3F1 female mice at 40 mg/kg […]; procedure, shortened: as §1
[5] = system: Mus musculus; experiment: Tumor weight on day 17 of C3H mammary adenocarcinoma 16/C in B6C3F1 female mice at 40 mg/kg […]; procedure, shortened: as §1
[6] = system: Mus musculus; experiment: Animals with palpable tumors on day 17 at 80 mg/kg by subcutaneous administration in B6C3F1 female mice; 6/6; details: route intraperitoneal, in the assay text read “intraperitoneal administration” for “subcutaneous administration”; procedure, shortened: as §1
[7] = system: Mus musculus; experiment: Animals with palpable tumors on day 17 at 40 mg/kg by subcutaneous administration in B6C3F1 female mice; 6/6; details: route intraperitoneal, in the assay text read “intraperitoneal administration” for “subcutaneous administration”; procedure, shortened: as §1
[8] = system: L1210; experiment: Effective dose that produced 50% inhibition of L1210 Leukemia cell growth in culture; details: Mus musculus, read-out: ED50 (the source's name)
Procedure, shortened: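 The value is the drug concentration in the culture medium that gave 50% inhibition of L1210 leukemia cell growth, relative to untreated controls, after a 48-h incubation. Results are mean ± standard error.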

[9] = system: Mus musculus; experiment: Percentage growth inhibition of mammary adenocarcinoma 16/C in B6C3F1 female mice at 80 mg/kg dose […]; details: sc; procedure, shortened: as §1
[10] = system: Mus musculus; experiment: Animals with palpable tumors on day 17 at the dose of 100 mg/kg by […] in 6 B6C3F1 female mice; 6/6 animals were with palpable tumors.; procedure, shortened: as §1
[11] = system: Mus musculus; experiment: Change in weight of mammary adenocarcinoma 16/C in B6C3F1 female mice at 50 mg/kg […] on day 9; procedure, shortened: as §1
[12] = system: Mus musculus; experiment: Change in weight of mammary adenocarcinoma 16/C in B6C3F1 female mice at 100 mg/kg […] on day 9; procedure, shortened: as §1
[13] = system: Mus musculus; experiment: Tumor weight of C3H mammary adenocarcinoma 16/C in B6C3F1 female mice at 50 mg/kg by subcutaneous administration on day 17; details: route intraperitoneal, in the assay text read “intraperitoneal administration” for “subcutaneous administration”; procedure, shortened: as §1
[14] = system: Mus musculus; experiment: Percentage growth inhibition of mammary adenocarcinoma 16/C in B6C3F1 female mice at the dose of 100 mg/kg by subcutaneous administration; details: ip, in the assay text read “intraperitoneal administration” for “subcutaneous administration”; procedure, shortened: as §1
[15] = system: Mus musculus; experiment: Percentage growth inhibition of mammary adenocarcinoma 16/C in B6C3F1 female mice at the dose of 50 mg/kg by subcutaneous administration; details: ip, in the assay text read “intraperitoneal administration” for “subcutaneous administration”; procedure, shortened: as §1
[16] = system: Mus musculus; experiment: Tumor weight of C3H mammary adenocarcinoma 16/C in B6C3F1 female mice at 100 mg/kg by subcutaneous administration on day 17; details: route intraperitoneal, in the assay text read “intraperitoneal administration” for “subcutaneous administration”; procedure, shortened: as §1
[17] = system: Mus musculus; experiment: Animals with palpable tumors on day 17 at the dose of 50 mg/kg by […] in 6 B6C3F1 female mice; 6/6 animals were with palpable tumors.; procedure, shortened: as §1
[18] = system: Mus musculus; experiment: Animals with palpable tumors on day 17 after subcutaneous administration in 6 B6C3F1 female mice; 5/6 animals were with palpable tumors.; details: in the assay text read “intraperitoneal administration” for “subcutaneous administration”; procedure, shortened: as §1
[19] = system: Mus musculus; experiment: Tumor weight of C3H mammary adenocarcinoma 16/C in B6C3F1 female mice at 80 mg/kg by subcutaneous administration on day 17; details: route intraperitoneal, in the assay text read “intraperitoneal administration” for “subcutaneous administration”; procedure, shortened: as §1
[20] = species on record: Mus musculus; experiment: Percentage growth inhibition of mammary adenocarcinoma 16/C in B6C3F1 female mice; procedure, shortened: as §1
[21] = system: Mus musculus; experiment: Change in weight of mammary adenocarcinoma 16/C in B6C3F1 female mice by subcutaneous administration on day 9; procedure, shortened: as §1

EC50 [8]: 9 µM
Compound: Nc1cc2c(ncn2[C@H]2C[C@H](O)[C@@H](CO)O2)c(O)n1
Tumor weight [1]: 1.09 g
inhibition in vivo at 40 mg/kg [2]: 25%
Delta weight [3]: 1.2
Delta weight [4]: 0.58
Tumor weight [5]: 2.7 g
Animals with palpable tumor [6]: 6
Animals with palpable tumor [7]: 6
inhibition in vivo at 80 mg/kg [9]: 69.7%

EC50 [8]: 950 µM
Compound: Nc1cc2ncn([C@H]3C[C@H](O)[C@@H](CO)O3)c2c(O)n1
Animals with palpable tumor [10]: 6
Delta weight [11]: 0.72
Delta weight [12]: 0.95
Tumor weight [13]: 2.95 g
inhibition in vivo at 100 mg/kg [14]: 2.8%
inhibition in vivo at 50 mg/kg [15]: 18.1%
Tumor weight [16]: 3.5 g
Animals with palpable tumor [17]: 6

EC50 [8]: 7 µM
Compound: Nc1cc2c(ncn2[C@@H]2O[C@H](CO)[C@@H](O)[C@H]2O)c(=O)[nH]1

EC50 [8]: 750 µM
Compound: Nc1cc2ncn([C@@H]3O[C@H](CO)[C@@H](O)[C@H]3O)c2c(=O)[nH]1

EC50 [8]: 11 µM
Compound: Nc1cc2[nH]cnc2c(=O)[nH]1 [DEZAGUANINE]
Animals with palpable tumor [18]: 5
Tumor weight [19]: 0.25 g
Inhibition [20]: 93.1%
Delta weight [21]: 0.06
